Measurements published in ChEMBL document CHEMBL1128525, “The role of water molecules in the structure-based design of (5-hydroxynorvaline)-2-cyclosporin: synthesis, biological activity, and crystallographic analysis with cyclophilin A” (J Med Chem, 1995).

Columns and labels:
[1] = biological target: T1, Peptidyl-prolyl cis-trans isomerase A (Homo sapiens, UniProt P62937); assay: In vitro binding affinity against cyclophilin A by ELISA
[2] = biological target: T1, Peptidyl-prolyl cis-trans isomerase A; assay: In vitro binding affinity against cyclophilin A by rotamase assay
[3] = species: Mus musculus; assay: The compound was evaluated in vitro for the immunosuppressive activity in mouse mixed lymphocyte reaction (MLR_M); assay type: functional
Procedure, shortened: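 Cellular immunosuppression read in the mouse mixed lymphocyte reaction or the interleukin-2 reporter gene assay. The IC50 in nM is the mean of three independent experiments.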

T1 sequence (P62937 whole entry): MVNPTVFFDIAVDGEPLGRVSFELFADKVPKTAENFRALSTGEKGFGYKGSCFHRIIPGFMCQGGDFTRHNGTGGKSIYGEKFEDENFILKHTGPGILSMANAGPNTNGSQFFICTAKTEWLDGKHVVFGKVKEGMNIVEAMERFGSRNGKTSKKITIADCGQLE

| Structure (SMILES) | IC50 [1] [µM] | IC50 [2] [µM] | IC50 [3] [µM] |
| --- | --- | --- | --- |
| C/C=C/C[C@@H](C)[C@@H](O)[C@@H]1C(=O)N[C@H](CCC)C(=O)N(C)[C@@H](CO)C(=O)N(C)[C@H](CC(C)C)C(=O)N[C@H](C(C)C)C(=O)N(C)[C@H](CC(C)C)C(=O)N[C@H](C)C(=O)N[C@@H](C)C(=O)N(C)[C@H](CC(C)C)C(=O)N(C)[C@H](CC(C)C)C(=O)N(C)[C@H](C(C)C)C(=O)N1C | 0.093 | 0.048 | 0.056 |
| C/C=C/C[C@@H](C)[C@@H](O)[C@H]1C(=O)N[C@@H](CCC)C(=O)N(C)CC(=O)N(C)[C@@H](CC(C)C)C(=O)N[C@@H](C(C)C)C(=O)N(C)[C@@H](CC(C)C)C(=O)N[C@@H](C)C(=O)N[C@H](C)C(=O)N(C)[C@@H](CC(C)C)C(=O)N(C)[C@@H](CC(C)C)C(=O)N(C)[C@@H](C(C)C)C(=O)N1C [GECLOSPORIN] | 0.31 | 0.13 | 0.046 |
| C/C=C/C[C@@H](C)[C@@H](O)[C@@H]1C(=O)N[C@H](CCCO)C(=O)N(C)CC(=O)N(C)[C@H](CC(C)C)C(=O)N[C@H](C(C)C)C(=O)N(C)[C@H](CC(C)C)C(=O)N[C@H](C)C(=O)N[C@@H](C)C(=O)N(C)[C@H](CC(C)C)C(=O)N(C)[C@H](CC(C)C)C(=O)N(C)[C@H](C(C)C)C(=O)N1C | 0.45 | 0.256 | 0.14 |
